ChEMBL document CHEMBL1151805, “Effect of guggulsterone and cembranoids of Commiphora mukul on pancreatic phospholipase A(2): role in hypocholesterolemia” (J Nat Prod, 2009)
pKd: −log10 of the molar value. Calls of active or inactive are those of the source. The rule behind the calls is not given here.

Key:
Phospholipase A2 [1] = biological target: T1, Phospholipase A2 (Homo sapiens, UniProt P04054); experiment: Reduction in human pancreatic recombinant 1B PLA2 activity expressed in Escherichia coli assessed as hydrolysis of cholate-activated 1,2-dimyristoyl-sn-3-glycerophosphocholine vesicles
Target sequence in this assay (P04054 23-148 limits assumed): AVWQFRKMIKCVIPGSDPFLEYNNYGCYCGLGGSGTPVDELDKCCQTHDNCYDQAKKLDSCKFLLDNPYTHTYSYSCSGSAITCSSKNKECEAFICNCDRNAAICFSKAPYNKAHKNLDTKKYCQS

Phospholipase A2 [2] = biological target: T1, Phospholipase A2; experiment: Increase in human pancreatic recombinant 1B PLA2 activity expressed in Escherichia coli assessed as hydrolysis rate of 1,2-dimyristoyl-sn-3-glycerophosphocholine vesicles in absence of cholate
Outline: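 pH-stat titration of hydrolysis of sonicated 1 mM DMPC vesicles, started with 2 to 10 pM hPLA2, titrated with 1 mM 2-aminopropanediol base. Buffer was 5 mM CaCl2, 1 mM NaCl, 0.1 mM EDTA, pH 8.0, 24 ± 0.1 °C, under nitrogen. Test compound was present at 0.03 or 0.007 MF.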
Target sequence in this assay (P04054 23-148 limits assumed): as above

Phospholipase A2 [3] = biological target: T1, Phospholipase A2; experiment: Apparent inhibition of human pancreatic recombinant 1B PLA2 expressed in Escherichia coli assessed as hydrolysis rate of 1,2-dimyristoyl-sn-3-glycerophosphocholine vesicles in presence of cholate
Target sequence in this assay (P04054 23-148 limits assumed): as above

Phospholipase A2 [4] = biological target: T1, Phospholipase A2; experiment: Binding affinity to human pancreatic recombinant 1B PLA2 expressed in Escherichia coli at 100 uM by saturation transfer difference NMR spectroscopy
Target sequence in this assay (P04054 23-148 limits assumed): as above

Sus scrofa = species on record: Sus scrofa; experiment: Binding affinity to pig PLA2 at 100 uM by saturation transfer difference NMR spectroscopy
Outline: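 STD NMR at 15 °C in 20 mM bicarbonate in D2O, pH 7.5, with 100 µM ligand and 7 µM pig pancreatic PLA2. Difference of on- and off-resonance irradiation by phase cycling, coadded from 6144 scans.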

Phospholipase A2 [5] = biological target: T1, Phospholipase A2; experiment: Binding affinity to human pancreatic recombinant 1B PLA2 expressed in Escherichia coli by resonance energy transfer assay in presence of trimethyl-ammonium-diphenylhexatriene
Outline: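 Aqueous-phase binding measured as bile-salt quenching of the resonance energy transfer signal from the hPLA2–trimethyl-ammonium-diphenylhexatriene complex. Kd was derived from the quenching.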
Target sequence in this assay (P04054 whole entry): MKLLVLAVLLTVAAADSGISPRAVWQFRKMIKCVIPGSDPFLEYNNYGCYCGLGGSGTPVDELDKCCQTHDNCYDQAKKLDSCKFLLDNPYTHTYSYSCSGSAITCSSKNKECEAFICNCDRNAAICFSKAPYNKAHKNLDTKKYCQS

Phospholipase A2 [6] = biological target: T1, Phospholipase A2
Target sequence in this assay (P04054 23-148 limits assumed): as the sequence (P04054 23-148 limits assumed) above

Structure (SMILES)	Activity (Phospholipase A2 [1])	Activity (Phospholipase A2 [2])	Ki(app) (mole fraction) (Phospholipase A2 [3])	Activity (Phospholipase A2 [4])	Activity (Sus scrofa)	pKd (Phospholipase A2 [5])	Ki(app) (mole fraction) (Phospholipase A2 [6])
CC1=C\C/C=C(\C)CC/C=C(\C)CC[C@](O)(C(C)C)/C=C\1	Dose-dependent effect	inactive	0.00325	–	–	–	–
C[C@H](CCC(=O)NCCS(=O)(=O)O)[C@H]1CC[C@H]2[C@@H]3CC[C@@H]4C[C@H](O)CC[C@]4(C)[C@H]3C[C@H](O)[C@]12C	–	–	–	Active	–	–	–
C[C@H](CCC(=O)O)[C@H]1CC[C@H]2[C@@H]3[C@H](O)C[C@@H]4C[C@H](O)CC[C@]4(C)[C@H]3CC[C@]12C	–	–	–	Active	Active	–	–
C[C@H](CCC(=O)O)[C@H]1CC[C@H]2[C@@H]3[C@H](O)C[C@@H]4C[C@H](O)CC[C@]4(C)[C@H]3C[C@H](O)[C@]12C [CHOLIC ACID]	–	–	–	Active	Active	< 3.82	–
C[C@H](CCC(=O)NCCS(=O)(=O)O)[C@H]1CC[C@H]2[C@@H]3[C@@H](O)C[C@@H]4C[C@H](O)CC[C@]4(C)[C@H]3CC[C@]12C [TAURURSODIOL]	Dose-dependent effect	–	0.000306	–	–	5.00	0.005
